Where a SMILES comes first, the peptide text is derived from it. Bridges are numbered along the chain shown (N, C = ends). [ ]: non-standard residue; d: D form. 2Nal = N[C@@H](Cc1ccc2ccccc2c1)C(=O)O; Lys(iPr) = CC(C)NCCCC[C@H](N)C(=O)O
Legend:
[1] = format: in vivo, human
Summary of the method: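 The analysis used 767 plasma samples from 147 patients given once-daily s.c. doses. Concentrations were measured by validated LC-MS/MS (LLOQ 0.2, ULOQ 100 ng/mL). The data were fitted with a two-compartment nonlinear mixed-effects model with first-order absorption and dose-dependent clearance. Exponential interindividual variability was used, with allometric body-weight scaling to an 80.1-kg subject. The model was built on rich dose-escalation data, then refined with sparse data. Absorption rate was later fixed at 10 h-1.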

[2] = tested on: blood CD34+ cell counts; format: in vivo, human; details: patients
Summary of the method: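 Pooled data from three open-label trials of once-daily s.c. peptide antagonist. In the dose-escalation trial, patients received 1–30 mg/day, or 2.5 or 20 mg/day, for 28-day cycles with rich sampling. The other two trials gave 20 mg/day with standard-of-care chemotherapy or sunitinib and used sparse sampling. CD34+ counts were measured by flow cytometry. The model was a precursor model with reversible precursor–central transfer and concentration-driven stimulation of mobilisation (Smax, SC50).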

[3] = Antidrug antibody; parameters: species or system human; details: all patients included in the analysis datasets
Summary of the method: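 Serum was sampled repeatedly before and after starting once-daily s.c. dosing. Qualitative direct ELISA: the test compound was immobilised on the plate to capture antibodies, which were detected with HRP-conjugated goat anti-human IgG, IgM and IgA and a tetramethylbenzidine substrate. Pooled normal human serum served as negative control. Serum from hyperimmunised cynomolgus monkeys, at various dilutions, served as positive control.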

[4] = tested on: CXCR4; details: cited from earlier work
[5] = tested on: CXCL12/CXCR4-mediated chemotaxis; details: in vitro; cited from earlier work
[6] = tested on: leukocytes and hematopoietic progenitors; details: rodent and primate models; cited from earlier work
[7] = tested on: MDA‐MB‐231 breast cancer; details: MDA‐MB‐231 breast cancer metastatic xenograft model; cited from earlier work
[8] = tested on: cytochromes; details: preclinical evaluations, no reference given; cited from earlier work
[9] = rats, excretion studies, no reference given; cited from earlier work
[10] = population PK typical value, s.c.

CC(C)NCCCC[C@H](NC(=O)[C@H]1CCC(=O)N[C@@H](Cc2ccccc2)C(=O)N[C@@H](Cc2ccc(O)cc2)C(=O)N[C@@H](CCCCNC(C)C)C(=O)N[C@H](CCCNC(=N)N)C(=O)N[C@@H](Cc2ccc3ccccc3c2)C(=O)NCC(=O)N1)C(N)=O [LY2510924] (FY[Lys(iPr)][dR][2Nal]G[dE][Lys(iPr)]-NH2; lactam N-7)
TVKA, estimates of typical first‐order absorption rate when estimated ([1]; high and poorly estimated, before fixing, s.c.): > 40 h⁻¹
TVV2/F, typical apparent central volume of distribution ([1]; population PK typical value, 80.1-kg subject, s.c.): 35.0 L
TVCLmin/F, typical minimum apparent elimination clearance ([1]; population PK typical value, 80.1-kg subject, s.c. once daily, 147 patients): 4.75 L/h
TVQ/F, typical apparent distribution clearance [1, 10]: 3.74 L/h
TVV3/F, typical apparent peripheral volume of distribution [1, 10]: 21.9 L
bV, typical allometric exponent specific to central volume ([1]; population PK, body weight scaling relative to 80.1 kg): 0.948
SC50, LY2510924 concentration at which half of the maximum stimulatory effect is achieved ([2]; PK/PD model typical value, plasma concentration): 6.87 ng/mL
Smax, maximum stimulatory effect of LY2510924 on CD34+ cell mobilization ([2]; PK/PD model typical value, s.c. once daily): 13.1
EC50 ([2]; read-out: SC50, LY2510924 concentration at which half of the maximum stimulatory effect is achieved, conversion of 6.87 ng/mL, plasma concentration): 5.78 nM
patients who developed ADA [3]: None
CXCR4 agonist properties [4]: does not exhibit any CXCR4 agonist properties
value observed in chemotaxis inhibition assays [5]: 0.26 nM
mobilization of leukocytes and hematopoietic progenitors to the blood stream [6]: dose‐ and time‐dependent mobilization
effect on tumor metastasis [7]: inhibit tumor metastasis
substrate, inhibitor or inducer of cytochromes [8]: not a substrate, an inhibitor, or an inducer of cytochromes
dose recovered as parent drug in urine [9]: < 40%

Reference: publication PMC5613202 (CPT: Pharmacometrics & Systems Pharmacology, 2017)
